Reference: ChEMBL document CHEMBL4049407, “Positional Scanning Identifies the Molecular Determinants of a High Affinity Multi-Leucine Inhibitor for Furin and PACE4” (J Med Chem, 2017)
The source made the active and inactive calls. How the calls were made is not given here. Peptide text beside a SMILES is read from it. * marks the point of attachment. NH(4-amidinobenzyl) = N=C(N)c1ccc(CN*)cc1

Key:
DU-145 = assay: Antiproliferative activity against human DU145 cells assessed as reduction in metabolic activity at 25 to 100 uM after 72 hrs by MTT assay; type: functional, cell-based
How it was run: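 First-pass MTT screen of each library peptide on DU145 cells (RPMI 1640, 5% FBS, 1500 cells/well, poly-L-lysine plates). Peptides added 24 h after seeding at 25, 50 and 100 µM in fresh serum medium for 72 h. MTT 1 mg/mL for 4 h; 2-propanol HCl solubilisation. Activity normalised to water vehicle. Mean ± SEM of at least two independent experiments.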

Furin = Furin (Homo sapiens, UniProt P09958); assay: Inhibition of recombinant human furin expressed in drosophila S2 cells using pyrGlu-Arg-Thr-Lys-Arg-7-amido-4-methylcoumarin as substrate after 60 mins by spectrofluorometry method; type: cell-based
How it was run: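 Human recombinant purified furin at 2 units/100 µL (0.54 nM), in 100 mM HEPES pH 7.5, 1 mM CaCl2, 1 mM β-mercaptoethanol, 1.8 mg/mL BSA. His-containing peptides run instead in 20 mM BisTris pH 6.5 with the same additives. Substrate 100 µM, KM 5.04 µM. Inhibitor 1 nM to 10 µM; 60 min at 37°C. Fluorescence ex 370 / em 460 nm. Ki by Morrison equation; triplicate experiments, mean ± SD.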

Homo sapiens = species on record: Homo sapiens; assay: Selectivity index, ratio of Ki for recombinant human furin expressed in drosophila S2 cells to Ki for recombinant human PACE4 expressed in drosophila S2 cells; type: cell-based
How it was run: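 Ratio Ki(furin)/Ki(PACE4). […] PACE4 buffer was BisTris pH 6.5; furin buffer was HEPES pH 7.5, or BisTris pH 6.5 for His peptides. Ki fitted by Morrison equation from three independent experiments.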

[1] = biological target: T1, Proprotein convertase subtilisin/kexin type 6 (Homo sapiens, UniProt P29122); assay: Inhibition of recombinant human PACE4 expressed in drosophila S2 cells using pyrGlu-Arg-Thr-Lys-Arg-7-amido-4-methylcoumarin as substrate after 60 mins by spectrofluorometry method; type: cell-based
T1 sequence (P29122 whole entry): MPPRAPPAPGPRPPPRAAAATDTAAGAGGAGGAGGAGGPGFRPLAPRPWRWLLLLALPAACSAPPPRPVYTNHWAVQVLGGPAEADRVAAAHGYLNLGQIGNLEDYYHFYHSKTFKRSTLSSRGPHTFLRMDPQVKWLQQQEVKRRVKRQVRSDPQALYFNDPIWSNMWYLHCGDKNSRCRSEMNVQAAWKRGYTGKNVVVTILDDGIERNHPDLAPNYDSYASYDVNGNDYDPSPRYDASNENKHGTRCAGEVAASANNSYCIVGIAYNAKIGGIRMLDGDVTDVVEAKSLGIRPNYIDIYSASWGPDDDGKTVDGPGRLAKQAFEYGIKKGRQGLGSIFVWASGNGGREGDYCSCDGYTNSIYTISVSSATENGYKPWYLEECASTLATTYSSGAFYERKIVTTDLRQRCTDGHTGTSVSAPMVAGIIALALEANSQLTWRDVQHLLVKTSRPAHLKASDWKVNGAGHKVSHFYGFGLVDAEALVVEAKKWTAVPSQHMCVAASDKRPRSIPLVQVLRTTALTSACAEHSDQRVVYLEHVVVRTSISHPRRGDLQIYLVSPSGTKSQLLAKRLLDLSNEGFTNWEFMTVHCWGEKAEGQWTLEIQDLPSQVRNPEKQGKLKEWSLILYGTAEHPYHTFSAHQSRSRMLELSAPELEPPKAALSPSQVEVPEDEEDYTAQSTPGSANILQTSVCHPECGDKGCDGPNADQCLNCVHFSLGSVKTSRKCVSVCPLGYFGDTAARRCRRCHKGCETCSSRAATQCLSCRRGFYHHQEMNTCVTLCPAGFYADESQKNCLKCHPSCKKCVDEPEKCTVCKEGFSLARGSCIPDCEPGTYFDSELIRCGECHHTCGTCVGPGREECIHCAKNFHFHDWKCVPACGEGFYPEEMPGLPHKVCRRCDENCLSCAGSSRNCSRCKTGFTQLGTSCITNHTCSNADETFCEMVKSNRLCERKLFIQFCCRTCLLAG
How it was run: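 Human recombinant purified PACE4 at 2 units/100 µL (20.18 nM), in 20 mM BisTris pH 6.5, 1 mM CaCl2, 1.8 mg/mL BSA. Substrate 100 µM, KM 4.035 µM. Inhibitor 1 nM to 10 µM; 60 min at 37°C. Fluorescence ex 370 / em 460 nm. Ki by Morrison tight-binding equation; three independent experiments, mean ± SD.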

Sequence of Furin (P09958 whole entry): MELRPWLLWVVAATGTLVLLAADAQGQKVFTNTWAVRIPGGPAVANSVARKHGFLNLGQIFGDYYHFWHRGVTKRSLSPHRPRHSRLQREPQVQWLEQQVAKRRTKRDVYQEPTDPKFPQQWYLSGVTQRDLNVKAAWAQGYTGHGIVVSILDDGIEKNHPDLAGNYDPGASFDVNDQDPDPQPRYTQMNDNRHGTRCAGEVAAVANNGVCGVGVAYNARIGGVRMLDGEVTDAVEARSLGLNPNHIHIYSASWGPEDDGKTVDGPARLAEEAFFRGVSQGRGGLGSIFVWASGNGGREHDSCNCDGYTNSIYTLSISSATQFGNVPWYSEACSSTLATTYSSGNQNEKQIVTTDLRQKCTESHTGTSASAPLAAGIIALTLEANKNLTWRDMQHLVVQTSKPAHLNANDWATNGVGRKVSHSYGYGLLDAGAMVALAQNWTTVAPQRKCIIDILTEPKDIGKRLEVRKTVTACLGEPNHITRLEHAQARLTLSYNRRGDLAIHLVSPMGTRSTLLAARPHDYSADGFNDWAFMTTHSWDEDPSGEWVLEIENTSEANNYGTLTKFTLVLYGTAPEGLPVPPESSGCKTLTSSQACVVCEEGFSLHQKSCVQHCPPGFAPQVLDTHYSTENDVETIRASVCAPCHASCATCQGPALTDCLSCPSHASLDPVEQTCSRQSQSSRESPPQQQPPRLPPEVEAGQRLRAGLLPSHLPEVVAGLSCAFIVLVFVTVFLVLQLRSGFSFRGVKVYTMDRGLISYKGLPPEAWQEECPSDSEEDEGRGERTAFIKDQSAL

Row | Structure (SMILES) | Ki (Furin) [nM] | Ki [1] [nM] | Activity (DU-145) | Ratio Ki (Homo sapiens)
1 | CC(=O)N[C@@H](C)C(=O)N[C@@H](CC(C)C)C(=O)N[C@@H](CC(C)C)C(=O)N[C@@H](CC(C)C)C(=O)N[C@@H](CCCNC(=N)N)C(=O)N[C@H](C(=O)N[C@@H](CCCCN)C(=O)NCc1ccc(C(=N)N)cc1)C(C)C (Ac-ALLLRVK-{NH(4-amidinobenzyl)}) | 3 | 1.5 | inactive | 2
2 | CC(=O)NCC(=O)N[C@@H](CC(C)C)C(=O)N[C@@H](CC(C)C)C(=O)N[C@@H](CC(C)C)C(=O)N[C@@H](CCCNC(=N)N)C(=O)N[C@H](C(=O)N[C@@H](CCCCN)C(=O)NCc1ccc(C(=N)N)cc1)C(C)C (Ac-GLLLRVK-{NH(4-amidinobenzyl)}) | 3 | 3 | inactive | 1
3 | CC(=O)N[C@@H](CCCCN)C(=O)N[C@@H](CC(C)C)C(=O)N[C@@H](CC(C)C)C(=O)N[C@@H](CC(C)C)C(=O)N[C@@H](CCCNC(=N)N)C(=O)N[C@H](C(=O)N[C@@H](CCCCN)C(=O)NCc1ccc(C(=N)N)cc1)C(C)C (Ac-KLLLRVK-{NH(4-amidinobenzyl)}) | 0.4 | 0.3 | inactive | 1.3
4 | CC(=O)N[C@@H](CC(C)C)C(=O)N[C@@H](CC(=O)O)C(=O)N[C@@H](CC(C)C)C(=O)N[C@@H](CC(C)C)C(=O)N[C@@H](CCCNC(=N)N)C(=O)N[C@H](C(=O)N[C@@H](CCCCN)C(=O)NCc1ccc(C(=N)N)cc1)C(C)C (Ac-LDLLRVK-{NH(4-amidinobenzyl)}) | 50 | 80 | inactive | 0.6
5 | CC(=O)N[C@@H](CC(C)C)C(=O)NCC(=O)N[C@@H](CC(C)C)C(=O)N[C@@H](CC(C)C)C(=O)N[C@@H](CCCNC(=N)N)C(=O)N[C@H](C(=O)N[C@@H](CCCCN)C(=O)NCc1ccc(C(=N)N)cc1)C(C)C (Ac-LGLLRVK-{NH(4-amidinobenzyl)}) | 3 | 2 | inactive | 1.5
6 | CC(=O)N[C@@H](CC(C)C)C(=O)N[C@@H](CC(C)C)C(=O)N[C@@H](C)C(=O)N[C@@H](CC(C)C)C(=O)N[C@@H](CCCNC(=N)N)C(=O)N[C@H](C(=O)N[C@@H](CCCCN)C(=O)NCc1ccc(C(=N)N)cc1)C(C)C (Ac-LLALRVK-{NH(4-amidinobenzyl)}) | 11 | 30 | inactive | 0.4
7 | CC(=O)N[C@@H](CC(C)C)C(=O)N[C@@H](CC(C)C)C(=O)N[C@@H](CC(=O)O)C(=O)N[C@@H](CC(C)C)C(=O)N[C@@H](CCCNC(=N)N)C(=O)N[C@H](C(=O)N[C@@H](CCCCN)C(=O)NCc1ccc(C(=N)N)cc1)C(C)C (Ac-LLDLRVK-{NH(4-amidinobenzyl)}) | 140 | 140 | inactive | 1
8 | CC(=O)N[C@@H](CC(C)C)C(=O)N[C@@H](CC(C)C)C(=O)NCC(=O)N[C@@H](CC(C)C)C(=O)N[C@@H](CCCNC(=N)N)C(=O)N[C@H](C(=O)N[C@@H](CCCCN)C(=O)NCc1ccc(C(=N)N)cc1)C(C)C (Ac-LLGLRVK-{NH(4-amidinobenzyl)}) | 16.7 | 21 | inactive | 0.8
9 | CC(=O)N[C@@H](CC(C)C)C(=O)N[C@@H](CC(C)C)C(=O)N[C@@H](CC(C)C)C(=O)N[C@@H](C)C(=O)N[C@@H](CCCNC(=N)N)C(=O)N[C@H](C(=O)N[C@@H](CCCCN)C(=O)NCc1ccc(C(=N)N)cc1)C(C)C (Ac-LLLARVK-{NH(4-amidinobenzyl)}) | 5 | 4 | inactive | 1.3

More lines, in order of falling Ki (Furin), values ahead:

Row | Ki (Furin) [nM] | Ki [1] [nM] | Structure (SMILES) | Activity (DU-145) | Ratio Ki (Homo sapiens)
10 | 260 | 400 | CC(=O)N[C@@H](CC(C)C)C(=O)N[C@@H](CC(C)C)C(=O)N[C@@H](CC(C)C)C(=O)N[C@@H](CC(=O)O)C(=O)N[C@@H](CCCNC(=N)N)C(=O)N[C@H](C(=O)N[C@@H](CCCCN)C(=O)NCc1ccc(C(=N)N)cc1)C(C)C (Ac-LLLDRVK-{NH(4-amidinobenzyl)}) | inactive | 0.6
11 | 50 | 60 | CC(=O)N[C@@H](CC(C)C)C(=O)N[C@@H](CC(C)C)C(=O)N[C@@H](CCC(=O)O)C(=O)N[C@@H](CC(C)C)C(=O)N[C@@H](CCCNC(=N)N)C(=O)N[C@H](C(=O)N[C@@H](CCCCN)C(=O)NCc1ccc(C(=N)N)cc1)C(C)C (Ac-LLELRVK-{NH(4-amidinobenzyl)}) | inactive | 0.8
12 | 23 | 51 | CC(=O)N[C@@H](CC(C)C)C(=O)N[C@@H](CCC(=O)O)C(=O)N[C@@H](CC(C)C)C(=O)N[C@@H](CC(C)C)C(=O)N[C@@H](CCCNC(=N)N)C(=O)N[C@H](C(=O)N[C@@H](CCCCN)C(=O)NCc1ccc(C(=N)N)cc1)C(C)C (Ac-LELLRVK-{NH(4-amidinobenzyl)}) | inactive | 0.5
13 | 4.8 | 1.8 | CC(=O)N[C@@H](CC(C)C)C(=O)N[C@@H](CC(C)C)C(=O)N[C@@H](Cc1cnc[nH]1)C(=O)N[C@@H](CC(C)C)C(=O)N[C@@H](CCCNC(=N)N)C(=O)N[C@H](C(=O)N[C@@H](CCCCN)C(=O)NCc1ccc(C(=N)N)cc1)C(C)C (Ac-LLHLRVK-{NH(4-amidinobenzyl)}) | inactive | 2.7
14 | 4.7 | 3 | CC(=O)N[C@@H](CC(C)C)C(=O)N[C@@H](Cc1cnc[nH]1)C(=O)N[C@@H](CC(C)C)C(=O)N[C@@H](CC(C)C)C(=O)N[C@@H](CCCNC(=N)N)C(=O)N[C@H](C(=O)N[C@@H](CCCCN)C(=O)NCc1ccc(C(=N)N)cc1)C(C)C (Ac-LHLLRVK-{NH(4-amidinobenzyl)}) | inactive | 1.6
15 | 4 | 2.2 | CC(=O)N[C@@H](CC(C)C)C(=O)N[C@@H](CC(C)C)C(=O)N[C@@H](CCCCN)C(=O)N[C@@H](CC(C)C)C(=O)N[C@@H](CCCNC(=N)N)C(=O)N[C@H](C(=O)N[C@@H](CCCCN)C(=O)NCc1ccc(C(=N)N)cc1)C(C)C (Ac-LLKLRVK-{NH(4-amidinobenzyl)}) | inactive | 1.8
16 | 1.8 | 1.3 | CC(=O)N[C@@H](Cc1cnc[nH]1)C(=O)N[C@@H](CC(C)C)C(=O)N[C@@H](CC(C)C)C(=O)N[C@@H](CC(C)C)C(=O)N[C@@H](CCCNC(=N)N)C(=O)N[C@H](C(=O)N[C@@H](CCCCN)C(=O)NCc1ccc(C(=N)N)cc1)C(C)C (Ac-HLLLRVK-{NH(4-amidinobenzyl)}) | inactive | 1.4
17 | 1.5 | 2 | CC(=O)N[C@@H](CC(C)C)C(=O)N[C@@H](C)C(=O)N[C@@H](CC(C)C)C(=O)N[C@@H](CC(C)C)C(=O)N[C@@H](CCCNC(=N)N)C(=O)N[C@H](C(=O)N[C@@H](CCCCN)C(=O)NCc1ccc(C(=N)N)cc1)C(C)C (Ac-LALLRVK-{NH(4-amidinobenzyl)}) | inactive | 0.8
18 | 0.6 | 0.5 | CC(=O)N[C@@H](CC(C)C)C(=O)N[C@@H](CCCCN)C(=O)N[C@@H](CC(C)C)C(=O)N[C@@H](CC(C)C)C(=O)N[C@@H](CCCNC(=N)N)C(=O)N[C@H](C(=O)N[C@@H](CCCCN)C(=O)NCc1ccc(C(=N)N)cc1)C(C)C (Ac-LKLLRVK-{NH(4-amidinobenzyl)}) | inactive | 1.2
